From ChEMBL document CHEMBL1134337, “Behavioral approach to nondyskinetic dopamine antagonists: identification of seroquel” (J Med Chem, 2001)

Legend:
[1] = Number of animals showing dyskinesias was determined in haloperidol sensitized 6 cebus monkeys after (po) administration of 10 mg/kg; assay type: functional; settings: dose 20 mg/kg; in the assay text read “20 mg/kg” for “10 mg/kg”
Summary of the method: (§1)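 Adult female and male Cebus monkeys sensitized with oral haloperidol 1 mg/kg once per week until dyskinetic reactions occurred. Test drug given orally (2 mL/kg) in 0.5% w/w hydroxypropylmethylcellulose with 0.1% w/w Tween 80 in distilled water, at least 2 weeks between treatments. Two observers watched continuously for 6-7 h, recording reaction type and severity every 30 min. Score is monkeys with dyskinesias/monkeys tested.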

D(2) dopamine receptor = D(2) dopamine receptor (Rattus norvegicus, UniProt P61169); test: Inhibition of spiropiperidone binding at dopamine receptor D2 of rat.
D(2) dopamine receptor, sequence (P61169 whole entry): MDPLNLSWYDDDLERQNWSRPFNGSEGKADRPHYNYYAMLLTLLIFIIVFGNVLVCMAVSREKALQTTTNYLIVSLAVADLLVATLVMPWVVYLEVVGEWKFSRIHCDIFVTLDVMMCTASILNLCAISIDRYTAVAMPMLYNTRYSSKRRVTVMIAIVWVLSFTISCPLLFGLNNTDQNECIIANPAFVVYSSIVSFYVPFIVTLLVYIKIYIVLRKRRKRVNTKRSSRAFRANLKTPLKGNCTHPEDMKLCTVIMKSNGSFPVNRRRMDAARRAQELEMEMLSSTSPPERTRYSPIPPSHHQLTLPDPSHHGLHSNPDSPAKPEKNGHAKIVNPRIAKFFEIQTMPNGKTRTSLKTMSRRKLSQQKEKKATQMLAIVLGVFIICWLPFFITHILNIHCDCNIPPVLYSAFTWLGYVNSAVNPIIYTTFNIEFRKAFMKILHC

Mus musculus [2] = test: Antagonism of apomorphine induced climbing was determined in female swiss -Wbster mice after (ip) administration of 10 mg/kg; assay type: functional
Summary of the method: (§2)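 Female Swiss-Webster mice (about 20 g) were fasted about 24 h, then given test compound or vehicle ip or po (N = 20 per group). Vehicle was 0.5% w/w hydroxypropylmethylcellulose with 0.1% w/w Tween 80 in water. After 30 min, mice received apomorphine HCl 1.25 mg/kg sc. At 13 min, each mouse was watched for 1 min; score was mean of highest and lowest rung of 27. Groups were compared with vehicle by Student's t-test.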

Mus musculus [3] = test: Antagonism of apomorphine induced climbing was determined in female swiss -Wbster mice after (ip) administration of 20 mg/kg; assay type: functional; summary of the method: as §2
Mus musculus [4] = test: Antagonism of apomorphine induced climbing was determined in female swiss -Wbster mice after (ip) administration of 40 mg/kg; assay type: functional; summary of the method: as §2
Mus musculus [5] = test: Antagonism of apomorphine induced swimming was determined in female swiss -Wbster mice after (ip) administration of 10 mg/kg; assay type: functional
Mus musculus [6] = test: Antagonism of apomorphine induced swimming was determined in female swiss -Wbster mice after (ip) administration of 20 mg/kg; assay type: functional
Mus musculus [7] = test: Antagonism of apomorphine induced swimming was determined in female swiss -Wbster mice after (ip) administration of 40 mg/kg; assay type: functional
[8] = Number of animals showing dyskinesias was determined in haloperidol sensitized 2 cebus monkeys after (po) administration of 80 mg/kg; assay type: functional; summary of the method: as §1
[9] = Number of animals showing dyskinesias was determined in haloperidol sensitized 2cebus monkeys after (po) administration of 20 mg/kg; assay type: functional; summary of the method: as §1
[10] = Number of animals showing dyskinesias was determined in haloperidol sensitized 4 cebus monkeys after (po) administration of 40 mg/kg; assay type: functional; summary of the method: as §1
[11] = molecular target: D(2) dopamine receptor (Rattus norvegicus) (UniProt P61169); test: Binding affinity at dopamine receptor D2 from rat by spiropiperidone displacement.
D(2) dopamine receptor (Rattus norvegicus), sequence (P61169 whole entry): as above
Summary of the method: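 D2 receptor binding was read as % displacement of spiropiperidone, with test compound at 1000 nM unless stated otherwise. IC50 values used at least five concentrations per compound in triplicate. Each value is the mean of two replicate experiments differing by 5% or less.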

Mus musculus [12] = test: Antagonism of apomorphine induced climbing was determined in female swiss -Wbster mice after (ip) administration of 80 mg/kg; assay type: functional; summary of the method: as §2
Mus musculus [13] = test: Antagonism of apomorphine induced swimming was determined in female swiss -Wbster mice after (po) administration of 20 mg/kg; assay type: functional
Mus musculus [14] = test: Antagonism of apomorphine induced swimming was determined in female swiss -Wbster mice after (po) administration of 40 mg/kg; assay type: functional
[15] = Number of animals showing dyskinesias was determined in haloperidol sensitized 3 cebus monkeys after (po) administration of 20 mg/kg; assay type: functional; summary of the method: as §1
Mus musculus [16] = test: Antagonism of apomorphine induced swimming was determined in female swiss -Webster mice after (po) administration of 10 mg/kg; assay type: functional
Summary of the method: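 Female Swiss-Webster mice (~20 g), food-deprived ~24 h, N = 20 per group; oral dosing in 0.5% w/w hydroxypropylmethylcellulose with 0.1% w/w Tween 80 in water. Apomorphine given; mice placed in a circular tank (5.5 cm water, room temperature) with marks 180° apart. Each 180° swim counted, observed via overhead mirrors; group score derived from swim counts.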

Mus musculus [17] = test: Antagonism of apomorphine induced swimming was determined in female swiss -Webster mice after (po) administration of 20 mg/kg; assay type: functional
Mus musculus [18] = test: Antagonism of apomorphine induced swimming was determined in female swiss -Webster mice after (po) administration of 40 mg/kg; assay type: functional
Mus musculus [19] = test: Antagonism of apomorphine induced swimming was determined in female swiss -Webster mice after (po) administration of 80 mg/kg; assay type: functional
[20] = Number of animals showing dyskinesias was determined in haloperidol sensitized 9 cebus monkeys after (po) administration of 80 mg/kg; assay type: functional; summary of the method: as §1
Mus musculus [21] = test: Antagonism of apomorphine induced climbing was determined in female swiss -Wbster mice after (po) administration of 20 mg/kg; assay type: functional; summary of the method: as §2
Mus musculus [22] = test: Antagonism of apomorphine induced climbing was determined in female swiss -Wbster mice after (po) administration of 40 mg/kg; assay type: functional; summary of the method: as §2
Mus musculus [23] = test: Antagonism of apomorphine induced climbing was determined in female swiss -Wbster mice after (po) administration of 80 mg/kg; assay type: functional; summary of the method: as §2
Mus musculus [24] = test: Antagonism of apomorphine induced swimming was determined in female swiss -Wbster mice after (po) administration of 80 mg/kg; assay type: functional
[25] = Number of animals showing dyskinesias was determined in haloperidol sensitized 11 cebus monkeys after (po) administration of 40 mg/kg; assay type: functional
Summary of the method: (§3)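 Adult male and female Cebus monkeys sensitized with haloperidol 1 mg/kg po weekly until dyskinetic reactions appeared. Drug given orally (2 mL/kg) in 0.5% w/w hydroxypropylmethylcellulose with 0.1% w/w Tween 80, at least 2 weeks between treatments. Two observers watched continuously for 6–7 h, logging reaction type and severity every 30 min. Score is the number of monkeys with dyskinesias over the number tested.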

[26] = Number of animals showing dyskinesias was determined in haloperidol sensitized 13 cebus monkeys after (po) administration of 10 mg/kg; assay type: functional; summary of the method: as §3
[27] = Number of animals showing dyskinesias was determined in haloperidol sensitized 13 cebus monkeys after (po) administration of 20 mg/kg; assay type: functional; summary of the method: as §3
Mus musculus [28] = test: Antagonism of apomorphine induced climbing was determined in female swiss -Webster mice after (ip) administration of 10 mg/kg; assay type: functional; summary of the method: as §2
Mus musculus [29] = test: Antagonism of apomorphine induced climbing was determined in female swiss -Webster mice after (ip) administration of 20 mg/kg; assay type: functional; summary of the method: as §2
Mus musculus [30] = test: Antagonism of apomorphine induced climbing was determined in female swiss -Webster mice after (ip) administration of 40 mg/kg; assay type: functional; summary of the method: as §2
Mus musculus [31] = test: Antagonism of apomorphine induced climbing was determined in female swiss -Webster mice after (ip) administration of 80 mg/kg; assay type: functional; summary of the method: as §2

Compound	IC50 (D(2) dopamine receptor) [µM]	% displacement of spiropiperidone [11] [%]	Activity (Mus musculus [2])	Activity (Mus musculus [3])	Activity (Mus musculus [4])	Activity (Mus musculus [12])	Activity (Mus musculus [13])	Activity (Mus musculus [14])	Activity (Mus musculus [16])	Activity (Mus musculus [24])	also measured
CN1CCN(C2=Nc3ccc(F)cc3Sc3ccccc32)CC1	0.963	–	18	13	5	1	–	–	1	–	Activity (Mus musculus [17]): 2; Activity (Mus musculus [18]): 3; Activity (Mus musculus [19]): 9
OCCOCCN1CCN(C2=Nc3ccccc3Cc3ccccc32)CC1	–	22	–	21	17	2	1	1	–	3	No of monkeys [20]: 0; Activity (Mus musculus [21]): 24; Activity (Mus musculus [22]): 17; Activity (Mus musculus [23]): 10
CN1CCN(C2=Nc3cc(Cl)ccc3Nc3ccccc32)CC1 [CLOZAPINE]	–	–	–	–	–	–	3	>13	4	>15	No of monkeys [25]: 0; No of monkeys [26]: 0; No of monkeys [27]: 0; Activity (Mus musculus [28]): 23; Activity (Mus musculus [29]): 19; Activity (Mus musculus [30]): >5; Activity (Mus musculus [31]): >0

The next lines start with results.

IC50 (D(2) dopamine receptor) [µM]	% displacement of spiropiperidone [11] [%]	Compound	Activity (Mus musculus [2])	Activity (Mus musculus [3])	Activity (Mus musculus [4])	Activity (Mus musculus [12])	Activity (Mus musculus [13])	Activity (Mus musculus [14])	Activity (Mus musculus [16])	Activity (Mus musculus [24])	also measured
0.166	–	OCCOCCN1CCN(C2=Nc3ccc(O)cc3Sc3ccccc32)CC1	27	5	0	–	–	–	–	–	No of monkeys [1]: 5; Activity (Mus musculus [5]): 5; Activity (Mus musculus [6]): 17; Activity (Mus musculus [7]): 31
–	34	OCCOCCN1CCN(C2=Nc3cc(F)ccc3Sc3ccccc32)CC1	–	16	14	6	–	–	–	–	No of monkeys [8]: 0; No of monkeys [9]: 0; No of monkeys [10]: 0
–	54	OCCOCCN1CCN(C2=Nc3cc(Cl)ccc3Oc3ccccc32)CC1	–	17	0	–	2	4	–	–	No of monkeys [15]: 2
